In PMC2947205 (Science (New York, N.Y.), 2009):
Like-named read-outs stand apart in the source and are kept apart here.

Legend:
sigma-1 receptor [1] = target: T1, sigma-1 receptor (Rattus norvegicus, UniProt Q9R0C9); assay: Protection of [125I]IAF photolabeling of sigma-1 receptor in rat liver membranes; format: binding; conditions: for protection of [125I]IAF photolabeling of the sigma-1 receptor: 1 nM [125I]IAF
[2] = system: WT neonatal cardiac myocytes; assay: Patch-clamp INa in WT neonatal cardiac myocytes; format: cell-based; conditions: Mus musculus, read-out: inhibition of INa
Summary of the method: (§1)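 Neonatal cardiac myocytes came from wild-type and sigma-1 receptor knock-out mice. INa was evoked by steps from −80 to −10 mV and recorded in the absence of, during and after washout of 100 μM test compound.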

KO myocytes = assay: Patch-clamp INa in sigma-1 receptor KO neonatal cardiac myocytes; format: cell-based, mouse; conditions: 100 μM, n = 7
Summary of the method: as §1

sigma-1 receptor [3] = target: T1, sigma-1 receptor; assay: Protection of [125I]-IACoc photolabeling in rat liver membranes; format: binding; conditions: for protection of [125I]-IACoc photolabeling of the 26-kD sigma-1 receptor: 1 nM [125I]-IACoc; for protection against sigma-1 receptor [125I]-IACoc photolabeling (in words): even at these high concentrations (50 and 100 μM)
[4] = system: human cardiac Na+ channel hNav1.5; assay: Patch-clamp INa in HEK293 cells stably expressing hNav1.5; format: cell-based; conditions: 100 μM, steps from −80 to −10 mV, n = 3
Summary of the method: (§2)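 Whole-cell INa was recorded in hNav1.5-expressing cells (HEK293; COS-7 transiently transfected). Currents were evoked by steps from −80 to −10 mV before, during and after washout of 100 μM test compound. Inhibition was derived from peak INa, reported as mean ± SEM of n = 3 cells.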

WT mice = assay: Open-field assay, WT mice; format: in vivo, mouse
[5] = system: human cardiac Na+ channel hNav1.5; assay: Patch-clamp INa in COS-7 cells transiently transfected with hNav1.5; format: cell-based; conditions: 100 μM, n = 3
Summary of the method: as §2

sigma-2 receptor [6] = target: T2, sigma-2 receptor (Homo sapiens, UniProt Q5BJF2); assay: Sigma-2 receptor binding
sigma-1 receptor [7] = target: T3, sigma-1 receptor (Homo sapiens, UniProt Q99720); conditions: read-out: sigma-1 Kd; cited from earlier work
sigma-2 receptor [8] = target: T2, sigma-2 receptor; conditions: read-out: sigma-2 Kd; cited from earlier work
sigma-2 receptor [9] = target: T4, sigma-2 receptor (Rattus norvegicus, UniProt Q5U3Y7); assay: Protection of [125I]IAF photolabeling of sigma-2 receptor in rat liver membranes; format: binding; conditions: for protection of [125I]IAF sigma-2 receptor photolabeling: 1 nM [125I]IAF
T4 sequence (Q5U3Y7 1-176): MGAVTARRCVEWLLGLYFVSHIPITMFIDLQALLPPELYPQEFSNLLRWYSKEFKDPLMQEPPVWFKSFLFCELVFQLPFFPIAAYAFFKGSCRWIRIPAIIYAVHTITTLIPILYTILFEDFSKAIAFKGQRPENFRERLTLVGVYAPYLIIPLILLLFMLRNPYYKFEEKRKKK

sigma-1 receptor KO mice = assay: Open-field assay, sigma-1 receptor KO mice; format: in vivo, mouse; conditions: 3 mg/kg, ip, n = 6
sigma-1 receptor [10] = target: T3, sigma-1 receptor; assay: Competition binding against

T1 sequence (Q9R0C9 whole entry): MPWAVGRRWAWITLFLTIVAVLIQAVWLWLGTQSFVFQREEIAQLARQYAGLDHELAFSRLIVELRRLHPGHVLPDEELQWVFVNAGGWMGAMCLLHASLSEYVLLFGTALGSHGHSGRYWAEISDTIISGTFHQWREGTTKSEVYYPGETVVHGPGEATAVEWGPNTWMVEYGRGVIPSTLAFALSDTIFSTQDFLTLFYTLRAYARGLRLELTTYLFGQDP
T2 sequence (Q5BJF2 whole entry, species assumed): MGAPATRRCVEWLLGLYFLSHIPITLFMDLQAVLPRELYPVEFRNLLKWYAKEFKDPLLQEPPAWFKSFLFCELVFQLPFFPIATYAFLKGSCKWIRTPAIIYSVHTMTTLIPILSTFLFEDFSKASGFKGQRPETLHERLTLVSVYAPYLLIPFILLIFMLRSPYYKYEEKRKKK
T3 sequence (Q99720 whole entry, species assumed): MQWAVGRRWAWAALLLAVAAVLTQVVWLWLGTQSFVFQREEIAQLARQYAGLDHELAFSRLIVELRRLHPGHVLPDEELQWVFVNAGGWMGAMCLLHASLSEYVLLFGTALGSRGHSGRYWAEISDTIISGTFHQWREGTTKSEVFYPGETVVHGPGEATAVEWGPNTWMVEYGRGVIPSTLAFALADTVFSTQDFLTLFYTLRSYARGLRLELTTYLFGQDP

## CC(C)=CCN1CC[C@]2(C)c3cc(O)ccc3C[C@H]1[C@H]2C [(+)-pentazocine, reference compound]
sigma-1 receptor [1]; 10 μM, [125I]-IACoc or [125I]IAF
  protection of sigma-1 receptor photolabeling (in words): protected

## CN(C)CCc1c[nH]c2ccccc12 [DMT, N,N-dimethyltryptamine]
[2]
  inhibition at 100 µM: 29 ± 3%
KO myocytes
  reduction of INa: 7 ± 2%
sigma-1 receptor [1]; 10 μM
  protection of [125I]IAF photolabeling of the sigma-1 receptor: 31%
sigma-1 receptor [1]; 50 μM
  protection of [125I]IAF photolabeling of the sigma-1 receptor: 43%
sigma-1 receptor [1]; 100 μM
  protection of [125I]IAF photolabeling of the sigma-1 receptor: 69%
sigma-1 receptor [3]; 50 μM
  protection of [125I]-IACoc photolabeling of the 26-kD sigma-1 receptor: 61%
sigma-1 receptor [3]; 100 μM
  protection of [125I]-IACoc photolabeling of the 26-kD sigma-1 receptor: ~100%
[4]
  inhibition of INa: 62 ± 3%
WT mice; 2 mg/kg ip, 2 hours after pargyline (75 mg/kg, ip), n = 12
  distance traveled in open-field assay (hypermobility): 7025 ± 524.1 cm
[5]
  inhibition of INa: 22 ± 4%

## CNCCc1c[nH]c2ccccc12 [N-methyltryptamine]
sigma-1 receptor [3]
  protection against sigma-1 receptor [125I]-IACoc photolabeling (in words): protected minimally

## CNCCc1ccc(O)cc1 [N-methyltyramine]
sigma-2 receptor [6]; read-out: sigma-2 receptor Kd
  Kd: 6.61 µM

## COC(=O)C1C(OC(=O)c2ccc(N=[N+]=[N-])c(I)c2)CC2CCC1N2C (stereo not shown) [[^125I]-IACoc, 3-[^125I]iodo-4-azidococaine]
sigma-1 receptor [7]
  Kd: 0.000126 µM

## CC1CN(CCCc2ccc(N=[N+]=[N-])c(I)c2)CC(C)O1 (stereo not shown) [[^125I]IAF, 1-N-(2′,6′-dimethyl-morpholino)-3-(4-azido-3-[^125I]iodo-phenyl) propane]
sigma-2 receptor [8]
  Kd: 2.78 µM
sigma-1 receptor [7]
  Kd: 0.194 µM

## O=C(CCCN1CCC(O)(c2ccc(Cl)cc2)CC1)c1ccc(F)cc1 [haloperidol, reference compound]
sigma-2 receptor [9]; 10 μM, [125I]IAF
  protection of sigma-2 receptor photolabeling (in words): protected

## CN[C@@H](C)Cc1ccccc1 [methamphetamine, reference compound]
sigma-1 receptor KO mice
  hypermobility in open-field assay (in words): induced hypermobility
WT mice; 3 mg/kg, ip, n = 6
  hypermobility in open-field assay (in words): induced hypermobility

## NCCc1ccccc1 [phenethylamine]
sigma-2 receptor [6]
  Kd: 7.31 µM
sigma-1 receptor [10]
  Kd: 97.4 µM

## NCCc1c[nH]c2ccccc12 [tryptamine]
sigma-2 receptor [9]; 10 μM
  protection of [125I]IAF sigma-2 receptor photolabeling: 47%
sigma-2 receptor [9]; 50 μM
  protection of [125I]IAF sigma-2 receptor photolabeling: 78%
sigma-2 receptor [9]; 100 μM
  protection of [125I]IAF sigma-2 receptor photolabeling: 79%
sigma-2 receptor [6]
  Kd: 4.91 µM
sigma-1 receptor [3]
  protection against sigma-1 receptor [125I]-IACoc photolabeling (in words): protected minimally
sigma-1 receptor [10]
  Kd: 431 µM

## NCCc1ccc(O)cc1 [tyramine]
sigma-1 receptor [10]
  Kd: > 30000 µM
